Assay outcomes (PubChem)
Hits are enriched below; roughly 2.3% of the tested compounds scored in any of these assays.
Rpn11 inh – blocks the human proteasome subunit Rpn11. human 26S proteasome, Ub4-pepOG fluorescence polarization; 20S core pre-blocked with epoxomicin. inhibition, % at 20 µM. hit rate 0.59% among 360,000. AID 588493;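 active = inhibition at 20 µM, scaled to each plate's controls, above about 33%, limit read from the data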
Target sequence (O00487 whole entry, looked up): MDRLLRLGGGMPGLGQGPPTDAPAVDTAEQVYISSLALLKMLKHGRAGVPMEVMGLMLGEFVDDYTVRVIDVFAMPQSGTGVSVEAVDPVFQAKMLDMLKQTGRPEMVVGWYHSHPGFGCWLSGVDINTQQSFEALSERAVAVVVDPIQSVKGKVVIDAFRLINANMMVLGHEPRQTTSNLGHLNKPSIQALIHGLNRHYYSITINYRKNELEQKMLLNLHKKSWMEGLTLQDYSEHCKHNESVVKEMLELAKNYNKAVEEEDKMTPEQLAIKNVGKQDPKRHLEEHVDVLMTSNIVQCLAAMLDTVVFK
MT1-MMP act inh – MT1-MMP (human) activation inhibition; AID 651647; hit rate 0.061% among 360,000; HT1080 RFP-PRO-GFP cells, GFP/RFP ratio fluorescence, overnight; percent of plate control window, DMSO zero; GFP/RFP ratio change, % at 20 µM; P50281;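 active = GFP/RFP ratio change of at least 30% with cell ATP level not reduced by more than half and red fluorescence within 50% of control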
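Assay system – RFP-PRO-GFP reporter HT1080 cells · Compound dosing – single dose of 20 µM compound, 1% DMSO final · Incubation – overnight compound exposure at 37 °C · Measure – GFP/RFP fluorescence ratio · Benchmarks – DMSO wells and RFP-L50D-GFP cells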
CSN deneddyl inh – CSN deneddylation inhibition. hit rate 0.38% among 360,000. AID 651999. Purified CSN, SCF-Nedd8-OG deneddylation, fluorescence polarization. inhibition, % at 12.5 µM. Q92905;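 active = pattern-corrected inhibition above about 35%, with an unprinted fluorescence ratio check between 0.5 and 1.5, limit read from the data, passing the limit was not always enough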;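 also: 0% = enzyme with substrate and 100% = substrate without enzyme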
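Detection – fluorescence polarization · System – HEK293T-derived human Csn5 enzyme · Controls – substrate-only high control, full reaction low control · Timing – 90 min, room temperature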
SKN-1 inh – C. elegans SKN-1 inhibition | C. elegans VP596 Pgst-4::GFP/RFP ratio, acrylamide-induced, 24 h | inhibition, % at 21.8 µM | hit rate 0.49% among 360,000;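 active = interference check ratio from 0.5 to 1.5 plus GFP to RFP signal ratio inhibition reaching or exceeding a fixed threshold, cut at about 30% in these data, passing the limit was not always enough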
DNMT1 inh – inhibitors of human DNMT1; AID 588458; DNMT1 molecular beacon, Hinp1I cleavage, fluorescence; P26358; hit rate 0.83% among 360,000; inhibition (reported as % activation of signal), % at 10 µM; in the data active = inhibition above about 50%
SUMO1-SIM PPI – SUMO1-SIM interaction modulation. P63165. SUMO1 binding to a labelled peptide, TR-FRET, 1 h. inhibition, % at 20 µM. hit rate 0.33% among 360,000. AID 602429; in the data active = inhibition above about 37%
Target sequence (P63165 whole entry, looked up): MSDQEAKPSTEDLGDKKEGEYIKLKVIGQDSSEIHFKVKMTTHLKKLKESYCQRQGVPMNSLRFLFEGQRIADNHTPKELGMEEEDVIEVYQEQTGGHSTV
Numbers without * were called inactive; / = no result given.

SMILES	Rpn11 inh	MT1-MMP act inh	CSN deneddyl inh	SKN-1 inh	DNMT1 inh	SUMO1-SIM PPI
COC(=O)[C@]12CCCCC=C1N(CCc1ccc(OC)c(OC)c1)C(=O)[C@H](CC(=O)N1CCOCC1)C2	/	-5	4	13	/	0
Cc1ccc(NC2CCCCC2NS(=O)(=O)c2ccc(Cl)cc2)cc1 (stereo unspecified)	1	-6	-3	3	-3	-3
Cc1ccc(NC(=O)CSc2nc3ccccc3c3nc(CCc4c(C)n[nH]c4C)nn23)cc1F	1	-2	5	-7	-20	43*
Cc1ccc(C(=O)CSc2ccc(-c3ccncc3)nn2)cc1	15	-3	1	-5	-2	24
Cc1cc2c(cc1C)NC1(C(=O)Nc3ccccc31)C1=C(CC(C)(C)CC1=O)N2 (stereo unspecified)	-4	1	5	11	-4	51*
CN(CCc1ccccc1)C(C(=O)c1ccc2c(c1)OCO2)c1nnnn1-c1ccccc1NC(=O)OC(C)(C)C (stereo unspecified)	/	-6	3	4	/	-4
CC(=O)COc1ccc2c(-c3ccccc3)cc(=O)oc2c1C	0	-5	1	-19	0	-23
Cc1ccsc1-c1nc(C(N)=O)c2[nH]c(=O)n(-c3ccc(Cl)cc3)c2n1	15	-7	7	6	55*	16
CCCSc1nc2sc3c(c2c(=O)[nH]1)CCN(Cc1ccccc1)C3	65*	-83	12	-4	36	16
COC1=CC(=O)OC(c2ccccc2)C1 (stereo unspecified)	/	-2	0	-12	/	2
NC(=O)c1ccc(NC(=O)c2ccc(CN3CCOCC3)cc2)cc1	4	3	-2	-6	0	-4
CCOc1ccc(C(C)C)cc1S(=O)(=O)n1ccnc1C	4	7	73*	-1	0	-4
C#CCOCCOCCOCCNc1nc(N2CCN(C(=O)CCCCCCCCCCNC(=O)[C@H](CCCCN)n3cc(C[C@@H](C)CC)nn3)CC2)nc(N2CCN(C(=O)CCCCCCCCCCNC(=O)[C@@H]([C@H](C)O)n3cc(C)nn3)CC2)n1	38	-34	66*	6	-148	70*
CCC(C(=O)NC(C)(C)C)n1c(-c2cccc(NC(C)=O)c2)nc2ccccc21 (stereo unspecified)	/	2	-2	-3	/	-2
NC(=O)CC(NC(=O)Cc1cccc2ccccc12)c1ccc(NC2CCCCCC2)c([N+](=O)[O-])c1 (stereo unspecified)	12	2	29	2	41	-5
Nc1ccc(N)c(C(=O)O)c1	-28	-17	17	17	117*	105*
COc1ccccc1-c1c(C)oc2cc(OC(=O)c3ccco3)ccc2c1=O	-3	-1	-6	4	1	7
Clc1ccc2nc(-c3cccc(Br)c3)c(Cc3ccccc3)n2c1	20	-3	15	19	9	5
Cc1ccc(S/C=C\C(=O)c2ccccc2)cc1	7	-38	6	42*	29	-3
Cc1c(C)n(Cc2ccccc2)c2ccc(C(=O)OCCN(C)C)cc12	-8	-11	-3	36*	-2	-3
CCOc1cc([N+](=O)[O-])cc2c1C(=O)Nc1ccccc1O2	/	-56	43*	20	-3	-17
Cc1ccc2nc(NC(=O)c3ccco3)sc2c1	-6	10	2	45*	-1	1
CCOC(=O)/C=c1\s/c(=C\c2c(OC)ccc3ccccc23)c(=O)n1CC(=O)NCC1CCCO1 (stereo unspecified)	/	/	10	-132	-6	-7
CN(Cc1ccccc1)Cc1cc(=O)oc2ccc3ccccc3c12	7	-4	-1	4	-3	-8
CC(=O)c1ccc(N2CCN(C(=O)C3CCN(S(=O)(=O)Cc4ccccc4)CC3)CC2)cc1	-1	6	92*	-1	-45	17
SMILES	Rpn11 inh	MT1-MMP act inh	CSN deneddyl inh	SKN-1 inh	DNMT1 inh	SUMO1-SIM PPI
COC(=O)c1c(C)[nH]c(O)c1C=Nc1ccc(C#N)cc1	19	-6	-6	46*	-2	-10
CCN(CC)CCCNc1ccc2ncn3c4ccc(O)cc4c(=O)c1c23	-210	-112	-73	-48	133*	-11
O=C(N/N=C/c1c(O)ccc2ccccc12)c1cccnc1	/	-22	28	7	-2	-23
CCCCN1C(=O)/C(=C/C=C2\SCCN2C)SC1=S	/	-103	71	48*	16	-270
Cn1c(-c2ccc(CN3CCCCC3)o2)nc2ccccc21	8	-1	-1	36*	2	-2
O=S(=O)(c1ccccc1)n1cc(-c2cccc3nccn23)c2ccccc21	12	-2	5	14	-16	6
Oc1cc2c(c(Cl)c1O)CCNCC2c1ccccc1 (stereo unspecified)	1	-6	4	42*	9	4
CCCCCCCCCCCCCCCC[n+]1ccc(/C=N/O)cc1	66*	-39	5	43*	10	19
Cc1ccc(C)c(-n2c(CNC(=O)c3ccco3)nnc2SCC(=O)N2CCc3ccccc32)c1	-1	0	0	39*	-2	-2
O=C(OC1CC2CC1[C@H]1CCCCN1C2=O)N1CCN(C(=O)c2ccccc2)CC1 (stereo partly specified)	/	2	-5	-12	/	1
Cc1ccc(-c2csc(Nc3ccccn3)n2)cc1	-7	-2	4	26	-9	6
CC(C)CCn1c(N)c(S(=O)(=O)c2cccs2)c2nc3ccccc3nc21	11	-20	4	3	-27	6
Nc1ccc2c(c1Cl)C(=O)c1ccc(N)c(Cl)c1C2=O	2	5	49	22	81*	109*
O=[N+]([O-])c1nn(-c2cccc(Cl)c2)n(O)c1=NCc1cccnc1	0	0	2	23	0	43*
O=Nc1c(O)c2ccccc2c2ccccc12	-8	0	0	18	58*	-37
CCCCN1/C(=C/c2ccc3ccccc3[n+]2CC)Sc2ccccc21	21	-151	22	36*	16	-55
O=C(CSc1nnc(CN2CCOCC2)n1-c1ccccc1)N1CCc2ccccc21	-1	5	-2	8	-2	1
COC(=O)CN1C(=S)N(Cc2ccccc2)C(=O)C1CC(=O)Nc1ccc(Br)cc1 (stereo unspecified)	2	2	5	39*	-8	4
O=C(N/N=C/c1ccccc1)c1ccc(-c2ccccc2)cc1	2	-1	1	-8	2	6
CCOc1ccc2c(c1)S/C(=C\c1cccs1)C(=O)N2	30	-28	40*	8	5	-1
